Assays:
[1] = target: D(2) dopamine receptor (Rattus norvegicus) (UniProt P61169); test: In vivo displacement of [3H]Nemonapride from dopamine D2 receptor in Sprague-Dawley rat medial-prefrontal cortex at 13.75 mg/kg, ip qd for 28 days by autoradiography relative to control; type: functional, organism-based; parameters: dose 13.75 mg/kg
Outline: (§1)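 Male Sprague-Dawley rats, N = 8/group, daily ip dosing for 28 days with vehicle controls; cryostat sections (10 μm) preincubated 1 h RT. Incubation 1 h RT in 50 mM Tris-HCl pH 7.4, 120 mM NaCl, 5 mM KCl, 2 mM CaCl2, 1 mM MgCl2 with 1 nM [3H]nemonapride, 0.5 μM DTG, 0.1 μM pindolol. Nonspecific: 10 μM S(−)-sulpiride. Values fmol/mg tissue, % of control.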

Hippocampus [2] = test: In vivo displacement of [3H]Nemonapride from dopamine D2 receptor in Sprague-Dawley rat hippocampus at 13.75 mg/kg, ip qd for 28 days by autoradiography relative to control; type: functional; conditions: route intraperitoneal; outline: as §1
Hippocampus [3] = test: In vivo displacement of [3H]Ketanserin from 5HT2A receptor in Sprague-Dawley rat hippocampus CA1 region at 13.75 mg/kg, ip qd for 28 days by autoradiography relative to control; type: functional; conditions: route intraperitoneal
Outline: (§2)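 Rats (male Sprague-Dawley, N = 8/group) given daily ip injections for 28 days versus vehicle. Brain sections preincubated 1 h RT in 50 mM Tris-HCl pH 7.7, then 1 h RT with 3.0 nM [3H]ketanserin plus 1 μM prazosin and 100 nM tetrabenazine. Nonspecific: 1 μM methysergide. Washes 2 × 30 min ice-cold. Readout fmol/mg tissue as % of control, mean ± SEM.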

[4] = target: Serotonin 1a (5-HT1a) receptor/Adrenergic receptor alpha-1 (Rattus norvegicus) (UniProt P15823+P23944+P43140+P19327); test: In vivo displacement of [3H]8-OH-DPAT from 5HT1A receptor in Sprague-Dawley rat medial-prefrontal cortex at 13.75 mg/kg, ip qd for 28 days by autoradiography relative to control; type: functional, organism-based; parameters: dose 13.75 mg/kg
Outline: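 Male Sprague-Dawley rats (200−225 g, N = 8/group) dosed ip once daily for 28 days, vehicle controls, decapitated; 10 μm frozen coronal sections. Preincubation 1 h RT in 50 mM Tris-HCl pH 7.6, 0.1% ascorbic acid, 4 mM CaCl2, 10 μM pargyline; then 1 h RT with 2.0 nM [3H]8-OH-DPAT. Nonspecific: 1 μM 5-HT. Saturating conditions; binding in fmol/mg tissue, % of control, mean ± SEM.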

[5] = target: D(2) dopamine receptor (Rattus norvegicus) (UniProt P61169); test: In vivo displacement of [3H]Nemonapride from dopamine D2 receptor in Sprague-Dawley rat nucleus accumbens at 13.75 mg/kg, ip qd for 28 days by autoradiography relative to control; type: functional, organism-based; parameters: dose 13.75 mg/kg; outline: as §1
[6] = In vivo displacement of [3H]SCH-23390 from dopamine D1 receptor in Sprague-Dawley rat dorsolateral frontal cortex at 13.75 mg/kg, ip qd for 28 days by autoradiography relative to control; type: functional; conditions: route intraperitoneal
Outline: (§3)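 Forebrain sections from male Sprague-Dawley rats (N = 8/group) after 28 days of daily ip injections versus vehicle. Incubation 1 h RT in 50 mM Tris-HCl pH 7.4, 120 mM NaCl, 5 mM KCl, 2 mM CaCl2, 1 mM MgCl2 with 1 nM [3H]SCH-23390 and 100 nM ketanserin. Nonspecific: 1 μM cis-flupenthixol. Saturating conditions; fmol/mg tissue, % of control.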

Caudate-putamen [7] = test: In vivo displacement of [3H]Ketanserin from 5HT2A receptor in Sprague-Dawley rat lateral part of caudate putamen at 13.75 mg/kg, ip qd for 28 days by autoradiography relative to control; type: functional; conditions: route intraperitoneal; outline: as §2
Caudate-putamen [8] = test: In vivo displacement of [3H]Nemonapride from dopamine D2 receptor in Sprague-Dawley rat medial of caudate putamen at 13.75 mg/kg, ip qd for 28 days by autoradiography relative to control; type: functional; conditions: route intraperitoneal; outline: as §1
Hippocampus [9] = test: In vivo displacement of [3H]Nemonapride from dopamine D4 receptor in Sprague-Dawley rat hippocampus at 13.75 mg/kg, ip qd for 28 days by autoradiography relative to control; type: functional; conditions: route intraperitoneal
[10] = In vivo displacement of [3H]Nemonapride from dopamine D4 receptor in Sprague-Dawley rat medial-prefrontal cortex at 13.75 mg/kg, ip qd for 28 days by autoradiography relative to control; type: functional; conditions: route intraperitoneal
[11] = In vivo displacement of [3H]SCH-23390 from dopamine D1 receptor in Sprague-Dawley rat nucleus accumbens at 13.75 mg/kg, ip qd for 28 days by autoradiography relative to control; type: functional; conditions: route intraperitoneal; outline: as §3
[12] = target: D(2) dopamine receptor (Rattus norvegicus) (UniProt P61169); test: In vivo displacement of [3H]Nemonapride from dopamine D2 receptor in Sprague-Dawley rat entorhinal cortex at 13.75 mg/kg, ip qd for 28 days by autoradiography relative to control; type: functional, organism-based; parameters: dose 13.75 mg/kg; outline: as §1
Caudate-putamen [13] = test: In vivo displacement of [3H]Nemonapride from dopamine D4 receptor in Sprague-Dawley rat medial part of caudate putamen at 13.75 mg/kg, ip qd for 28 days by autoradiography relative to control; type: functional; conditions: route intraperitoneal
Caudate-putamen [14] = test: In vivo displacement of [3H]SCH-23390 from dopamine D1 receptor in Sprague-Dawley rat medial part of caudate putamen at 13.75 mg/kg, ip qd for 28 days by autoradiography relative to control; type: functional; conditions: route intraperitoneal; outline: as §3
Caudate-putamen [15] = test: In vivo displacement of [3H]Ketanserin from 5HT2A receptor in Sprague-Dawley rat medial part of caudate putamen at 13.75 mg/kg, ip qd for 28 days by autoradiography relative to control; type: functional; conditions: route intraperitoneal; outline: as §2
[16] = In vivo displacement of [3H]Nemonapride from dopamine D4 receptor in Sprague-Dawley rat entorhinal cortex at 13.75 mg/kg, ip qd for 28 days by autoradiography relative to control; type: functional; conditions: route intraperitoneal
[17] = In vivo displacement of [3H]SCH-23390 from dopamine D1 receptor in Sprague-Dawley rat medial-prefrontal cortex at 13.75 mg/kg, ip qd for 28 days by autoradiography relative to control; type: functional; conditions: route intraperitoneal; outline: as §3
[18] = In vivo displacement of [3H]Nemonapride from dopamine D4 receptor in Sprague-Dawley rat nucleus accumbens at 13.75 mg/kg, ip qd for 28 days by autoradiography relative to control; type: functional; conditions: route intraperitoneal

Sequence of D(2) dopamine receptor (Rattus norvegicus) (P61169 whole entry): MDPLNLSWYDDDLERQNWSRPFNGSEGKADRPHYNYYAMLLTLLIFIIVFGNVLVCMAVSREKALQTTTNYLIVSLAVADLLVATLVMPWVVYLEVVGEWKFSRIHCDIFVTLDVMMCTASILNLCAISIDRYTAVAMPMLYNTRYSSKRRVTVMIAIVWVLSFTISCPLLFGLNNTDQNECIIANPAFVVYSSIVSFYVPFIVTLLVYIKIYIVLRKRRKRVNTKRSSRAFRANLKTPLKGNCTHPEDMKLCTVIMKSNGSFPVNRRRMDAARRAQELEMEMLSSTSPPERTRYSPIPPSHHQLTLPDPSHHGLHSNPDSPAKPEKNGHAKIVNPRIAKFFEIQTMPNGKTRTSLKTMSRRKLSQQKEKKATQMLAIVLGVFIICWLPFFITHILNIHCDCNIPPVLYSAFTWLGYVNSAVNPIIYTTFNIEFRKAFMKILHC

Question: For `Clc1ccc2c(c1)N=C(N1CCNCC1)c1cccnc1O2`, which inhibition [1] is on record?
Answer: 141%

Question: What about the inhibition in vivo at 13.75 mg/kg (Hippocampus [2]) of the same compound?
Answer: 134%

Question: What about the inhibition in vivo at 13.75 mg/kg (Hippocampus [3]) of the same compound?
Answer: 96%

Question: What about the inhibition [4] of the same compound?
Answer: 137%

Question: And the inhibition [5]?
Answer: 140%

Question: And the inhibition in vivo at 13.75 mg/kg [6]?
Answer: 95%

Question: And the inhibition in vivo at 13.75 mg/kg (Caudate-putamen [7])?
Answer: 107%

Question: And the inhibition in vivo at 13.75 mg/kg (Caudate-putamen [8])?
Answer: 110%

Question: What about the inhibition in vivo at 13.75 mg/kg (Hippocampus [9]) of the same compound?
Answer: 117%

Question: What about the inhibition in vivo at 13.75 mg/kg [10] of the same compound?
Answer: 110%

Question: And the inhibition in vivo at 13.75 mg/kg [11]?
Answer: 128%

Question: What about the inhibition [12] of the same compound?
Answer: 96%

Question: And the inhibition in vivo at 13.75 mg/kg (Caudate-putamen [13])?
Answer: 166%

Question: What about the inhibition in vivo at 13.75 mg/kg (Caudate-putamen [14]) of the same compound?
Answer: 131%

Question: And the inhibition in vivo at 13.75 mg/kg (Caudate-putamen [15])?
Answer: 87%

Question: And the inhibition in vivo at 13.75 mg/kg [16]?
Answer: 103%

Question: What about the inhibition in vivo at 13.75 mg/kg [17] of the same compound?
Answer: 97%

Question: What about the inhibition in vivo at 13.75 mg/kg [18] of the same compound?
Answer: 178%
